# Assay results of several laboratories.
# Lines come from different studies, so protocols differ.
# Target: Dual specificity tyrosine-phosphorylation-regulated kinase 1A (DYRK1A, Homo sapiens, UniProt Q13627)
SMILES,test,conditions,remaining binding [%]
Cc1cnc(Nc2ccc(C(=O)N3CCC(N4CCCC4)CC3)cc2)nc1-c1cc2ccccc2s1,"binding, competition with immobilised ligand",1 µM,19
CN(CCCC(F)(F)F)c1nccc(-c2cnn3ncccc23)n1,binding,1 µM,35
COc1cnc(Nc2cccc(S(N)(=O)=O)c2)nc1N1CCN(c2ccccc2)CC1,"binding, competition with immobilised ligand",1 µM,76
COc1ncc2cc3ccccc3nc2c1C#N,"cell-free assay, competition with immobilised ligand",5 µM,74
O=C(NC[C@@H]1[C@H]2CN(C(=O)OCc3cc(C(F)(F)F)cc(C(F)(F)F)c3)C[C@@H]12)c1ccc2[nH]nnc2c1,"cell-free assay, competition with immobilised ligand",1 µM,86
C[C@@H](c1ccc(-n2cnc3c(N)ncnc32)cc1)N1CCc2nn(C)c(Cc3ccccc3)c2C1=O,"binding, competition with immobilised ligand",0.1 µM,80
CCOCCn1cc(C(=O)Nc2ccc(-n3nc(-c4cccnc4)cc3C(F)(F)F)cn2)ccc1=O,"cell-free assay, competition with immobilised ligand",1 µM,77
COc1cnc(Nc2cccc(S(N)(=O)=O)c2)nc1N1CCN(c2ccccc2)C(=O)C1,"binding, competition with immobilised ligand",1 µM,91
COc1ccc2c(c1)O[C@@H](c1ccc(OC)c(OC)c1)C[C@H]2NC(=O)C1(c2ccc3c(c2)OC(F)(F)O3)CC1,"cell-free assay, competition with immobilised ligand",1 µM,80
O=C(Nc1c[nH]nc1C(=O)NC1CCNCC1)c1cc(F)cc(F)c1,"binding, competition with immobilised ligand",1 µM,19
O=C(c1ccc(Nc2nccc(-c3cc4ccccc4s3)n2)cc1)N1CCC(N2CCCC2)CC1,"binding, competition with immobilised ligand",1 µM,68
CSc1cccnc1N1CCN(Cc2nc3ccccc3[nH]2)CC1,"cell-free assay, competition with immobilised ligand",1 µM,79
O=C(NCCCN1CCOCC1)c1ccc(Nc2ncc(Cl)c(-c3ccc(Cl)s3)n2)cc1,"binding, competition with immobilised ligand",1 µM,0.5
c1cncc(-c2cccc(Nc3nccc(NC4CCCCC4)n3)c2)c1,"binding, competition with immobilised ligand",10 µM,26
